Experimental data reported in ChEMBL document CHEMBL4052621, “Identification of new anti-inflammatory agents based on nitrosporeusine natural products of marine origin” (Eur J Med Chem, 2017).
The source made the active and inactive calls. No cut-off for these calls is given here.

Assays:
[1] = system: RAW264.7; assay: Cytotoxicity against mouse RAW264.7 cells assessed as decrease in cell viability after 24 hrs by MTT assay; type: cell-based; conditions: RAW264.7, 24 h
Procedure, shortened: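 RAW264.7 macrophage viability after compound exposure was measured by MTT assay. IC50 (µM) was calculated and reported with a 95% confidence interval.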

[2] = system: RAW264.7; assay: Antiinflammatory activity in mouse RAW264.7 cells assessed as inhibition of LPS-induced NO production after 24 hrs by Griess assay; type: functional, cell-based; conditions: for IC50: RAW264.7, 24 h
Procedure, shortened: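 LPS-stimulated RAW264.7 cells were co-treated with compound. Nitrite, a stable NO metabolite, was measured in culture medium with Griess reagent. IC50 (µM) was reported with a 95% confidence interval.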

[3] = system: RAW264.7; assay: Antiinflammatory activity in mouse RAW264.7 cells assessed as inhibition of LPS-induced IL-12 production at 50 uM after 24 hrs by phycoerythrin staining based flow cytometry; type: functional, cell-based
Procedure, shortened: (§1)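 Cytokine bead array on protein extracts of RAW 264.7 cells treated with LPS plus compound at 50 µM. Read-outs were IL-12, IL-6, TNF-α, MCP-1 and IFN-γ, referenced to LPS-treated cells. Mean ± SD, n = 3 independent experiments.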

[4] = species: Mus musculus; assay: Inhibition of LPS-induced NFkappaB phosphorylation in mouse RAW264.7 cells at 50 uM after 24 hrs by Western blot analysis; type: cell-based
Procedure, shortened: (§2)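 Protein was isolated from control, LPS, and LPS + compound (50 µM) RAW 264.7 cultures and immunoblotted. iNOS, COX-2 and phospho-NF-κB were quantified densitometrically against β-actin. Mean ± SD of 3 independent experiments, compared with LPS treatment.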

[5] = system: Mus musculus; assay: Antiinflammatory activity in BALB/c mouse assessed as inhibition of LPS-induced IL-6 production at 10 mg/kg, ip pretreated for 3 days as single dose followed by LPS administration after 24 hrs by phycoerythrin staining based flow cytometry; type: functional, organism-based
[6] = system: RAW264.7; assay: Selectivity index, ratio IC50 for cytotoxicity against mouse RAW264.7 cells to IC50 for antiinflammatory activity in mouse RAW264.7 cells; type: functional
Procedure, shortened: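 Ratio A/B in RAW 264.7 cells. A is the cytotoxicity IC50 from the MTT assay. B is the IC50 for inhibiting NO production in LPS-stimulated cells, with nitrite in the culture medium measured by Griess reagent. Both IC50s are reported with 95% confidence intervals.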

[7] = system: RAW264.7; assay: Antiinflammatory activity in mouse RAW264.7 cells assessed as inhibition of LPS-induced ROS production after 24 hrs by CM-H2DCFDA dye based fluorescence assay; type: functional, cell-based
Procedure, shortened: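 Intracellular ROS was measured in LPS-treated RAW 264.7 cells exposed to compounds at several doses. The read-out was mean fluorescence intensity, compared with LPS-treated cells. Data are mean ± SD of three independent experiments.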

[8] = system: RAW264.7; assay: Antiinflammatory activity in mouse RAW264.7 cells assessed as inhibition of LPS-induced COX-2 production at 50 uM after 24 hrs by Western blot analysis; type: functional, cell-based; procedure, shortened: as §2
[9] = system: RAW264.7; assay: Antiinflammatory activity in mouse RAW264.7 cells assessed as inhibition of LPS-induced iNOS production at 50 uM after 24 hrs by Western blot analysis; type: functional, cell-based; procedure, shortened: as §2
[10] = system: RAW264.7; assay: Antiinflammatory activity in mouse RAW264.7 cells assessed as inhibition of LPS-induced IL-6 production at 50 uM after 24 hrs by phycoerythrin staining based flow cytometry; type: functional, cell-based; procedure, shortened: as §1
[11] = system: RAW264.7; assay: Antiinflammatory activity in mouse RAW264.7 cells assessed as inhibition of LPS-induced TNF-alpha production at 50 uM after 24 hrs by phycoerythrin staining based flow cytometry; type: functional, cell-based; procedure, shortened: as §1
[12] = system: RAW264.7; assay: Antiinflammatory activity in mouse RAW264.7 cells assessed as inhibition of LPS-induced […] production at 50 uM after 24 hrs by phycoerythrin staining based flow cytometry; type: functional, cell-based; procedure, shortened: as §1
[13] = system: RAW264.7; assay: Antiinflammatory activity in mouse RAW264.7 cells assessed as inhibition of LPS-induced MCP-1 production at 50 uM after 24 hrs by phycoerythrin staining based flow cytometry; type: functional, cell-based; procedure, shortened: as §1
[14] = system: Mus musculus; assay: Antiinflammatory activity in BALB/c mouse assessed as inhibition of LPS-induced IL-12 production at 10 mg/kg, ip pretreated for 3 days as single dose followed by LPS administration after 24 hrs by phycoerythrin staining based flow cytometry; type: functional, organism-based
[15] = system: Mus musculus; assay: Antiinflammatory activity in BALB/c mouse assessed as inhibition of LPS-induced TNF-alpha production at 10 mg/kg, ip pretreated for 3 days as single dose followed by LPS administration after 24 hrs by phycoerythrin staining based flow cytometry; type: functional, organism-based
[16] = system: Mus musculus; assay: Antiinflammatory activity in BALB/c mouse assessed as inhibition of LPS-induced […] production at 10 mg/kg, ip pretreated for 3 days as single dose followed by LPS administration after 24 hrs by phycoerythrin staining based flow cytometry; type: functional, organism-based
[17] = system: Mus musculus; assay: Antiinflammatory activity in BALB/c mouse assessed as inhibition of LPS-induced MCP-1 production at 10 mg/kg, ip pretreated for 3 days as single dose followed by LPS administration after 24 hrs by phycoerythrin staining based flow cytometry; type: functional, organism-based
[18] = Antiviral activity against Influenza A virus A/WSN/33(H1N1) infected in MDCK cells at 50 uM preincubated for 15 mins measured after 1.5 days by CellTiter-Glo assay relative to control; type: functional, Influenza A virus (A/WSN/1933(H1N1))
[19] = Antiviral activity against Influenza A virus A/WSN/33(H1N1) infected in MDCK cells preincubated for 1 hr followed by compound wash measured after 48 hrs by plaque reduction assay; type: functional, cell-based, Influenza A virus (A/WSN/1933(H1N1))
[20] = system: RAW264.7; assay: Antiinflammatory activity in mouse RAW264.7 cells assessed as inhibition of LPS-induced COX-2 production at 30 uM after 24 hrs by Western blot analysis; type: functional, cell-based
Procedure, shortened: (§3)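 Immunoblot of protein from RAW 264.7 cells under control, LPS, and LPS + enantiomer (30 µM) conditions. COX-2, iNOS and phospho-NF-κB bands were quantified by densitometry and normalised to β-actin. Mean ± SD from 3 independent experiments; p-values are versus LPS-treated cells.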

[21] = system: RAW264.7; assay: Antiinflammatory activity in mouse RAW264.7 cells assessed as inhibition of LPS-induced iNOS production at 30 uM after 24 hrs by Western blot analysis; type: functional, cell-based; procedure, shortened: as §3
[22] = species: Mus musculus; assay: Inhibition of LPS-induced NFkappaB phosphorylation in mouse RAW264.7 cells at 30 uM after 24 hrs by Western blot analysis; type: cell-based; procedure, shortened: as §3
[23] = system: RAW264.7; assay: Antiinflammatory activity in mouse RAW264.7 cells assessed as inhibition of LPS-induced IL-12 production at 30 uM after 24 hrs by phycoerythrin staining based flow cytometry; type: functional, cell-based
Procedure, shortened: (§4)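 LPS-stimulated RAW 264.7 cells were co-treated with enantiomers at 30 µM. Cell protein extracts were analysed by cytometric bead array for IL-12, IL-6, TNF-α, MCP-1 and IFN-γ and compared with LPS-only cells. Mean ± SD of three independent experiments.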

[24] = system: RAW264.7; assay: Antiinflammatory activity in mouse RAW264.7 cells assessed as inhibition of LPS-induced IL-6 production at 30 uM after 24 hrs by phycoerythrin staining based flow cytometry; type: functional, cell-based; procedure, shortened: as §4
[25] = system: RAW264.7; assay: Antiinflammatory activity in mouse RAW264.7 cells assessed as inhibition of LPS-induced TNF-alpha production at 30 uM after 24 hrs by phycoerythrin staining based flow cytometry; type: functional, cell-based; procedure, shortened: as §4
[26] = system: RAW264.7; assay: Antiinflammatory activity in mouse RAW264.7 cells assessed as inhibition of LPS-induced […] production at 30 uM after 24 hrs by phycoerythrin staining based flow cytometry; type: functional, cell-based; procedure, shortened: as §4
[27] = system: RAW264.7; assay: Antiinflammatory activity in mouse RAW264.7 cells assessed as inhibition of LPS-induced MCP-1 production at 30 uM after 24 hrs by phycoerythrin staining based flow cytometry; type: functional, cell-based; procedure, shortened: as §4

For `CC(=O)OC1CC[C@]2(SC(=O)c3ccc(F)cc3)C(=O)NC(=O)[C@H]12` (stereo not given in full), the IC50 [1] was 12100 µM, the IC50 [2] was 34.3 µM and the inhibition [3] was “Active”. The inhibition [4] was “Active”, the inhibition [5] was “Active” and the “Ratio IC50” value [6] was 353.8076. The inhibition [7] was “Dose-dependent effect”, the inhibition [8] was “Active” and the inhibition [9] was “Active”. For the same compound, the inhibition [10] was “Active”, the inhibition [11] was “Active” and the inhibition [12] was “Active”. For the same compound, the inhibition [13] was “Active”, the inhibition [14] was “Active” and the inhibition [15] was “Active”. The inhibition [16] was “Active” and the inhibition [17] was “Active”.
For `O=C(S[C@]12CC[C@H](O)[C@H]1C(=O)NC2=O)c1ccc(O)cc1`, the IC50 [1] was 1380 µM, the “Ratio IC50” value [6] was 9.85 and the Activity [18] was 30.9%. The EC50 [19] was 113 µM.
With `O=C(S[C@@]12CC[C@H](O)[C@@H]1C(=O)NC2=O)c1ccc(O)cc1` the IC50 [1] was 1020 µM, the IC50 [2] was 71.8 µM and the “Ratio IC50” value [6] was 14.14. For the same compound, the Activity [18] was 18.6%.
Compound `CCOC(=O)C1=C[C@@H](OC(CC)CC)[C@H](NC(C)=O)[C@@H](N)C1.O=P(O)(O)O` [OSELTAMIVIR PHOSPHATE] has an Activity [18] of 54% and an EC50 [19] of 67 µM.
In the case of `CC(=O)O[C@H]1CC[C@@]2(SC(=O)c3ccc(F)cc3)C(=O)NC(=O)[C@@H]12`, the inhibition [2] is reported as “Active”, the inhibition [20] is reported as “Active” and the inhibition [21] is reported as “Active”. For the same compound, the inhibition [22] was “Active”, the inhibition [23] was “Active” and the inhibition [24] was “Active”. For the same compound, the inhibition [25] was “Active”, the inhibition [26] was “Active” and the inhibition [27] was “Active”.
With `O=C(S[C@]12CC[C@H](O)[C@H]1C(=O)NC2=O)c1cccs1` (relative stereo) the IC50 [1] was 10900 µM, the IC50 [2] was 36.6 µM and the inhibition [3] was “Active”. The inhibition [4] was “Active”, the inhibition [5] was “Active” and the “Ratio IC50” value [6] was 297.0519. The inhibition [7] was “Dose-dependent effect”, the inhibition [8] was “Active” and the inhibition [9] was “Active”. The inhibition [10] was “Active”, the inhibition [11] was “Active” and the inhibition [12] was “Active”. For the same compound, the inhibition [13] was “Active”, the inhibition [14] was “Active” and the inhibition [15] was “Active”. For the same compound, the inhibition [16] was “Active” and the inhibition [17] was “Active”.
With `CC(=O)SC1CC[C@]2(SC(C)=O)C(=O)NC(=O)[C@H]12` (stereo not given in full) the IC50 [1] was 10000 µM, the IC50 [2] was 19.8 µM and the inhibition [3] was “Active”. For the same compound, the inhibition [4] was “Active”, the inhibition [5] was “Active” and the “Ratio IC50” value [6] was 505.4343. For the same compound, the inhibition [7] was “Dose-dependent effect”, the inhibition [8] was “Active” and the inhibition [9] was “Active”. The inhibition [10] was “Active”, the inhibition [11] was “Active” and the inhibition [12] was “Active”. For the same compound, the inhibition [13] was “Active”, the inhibition [14] was “Active” and the inhibition [15] was “Active”. The inhibition [16] was “Active” and the inhibition [17] was “Active”.
